# Columns and labels:
# [1] = target: T1, Kallikrein-5 (Homo sapiens, UniProt Q9Y337); experiment: Inhibition of human recombinant 6His-Q-FLAG-tagged KLK5 expressed in baculovirus infected Sf9 insect cells using (Tos-Gly-Pro-Arg)2[R110].2TFA as substrate measured at 30 secs interval for 5 mins by FLINT assay
# T1 sequence (Q9Y337 whole entry): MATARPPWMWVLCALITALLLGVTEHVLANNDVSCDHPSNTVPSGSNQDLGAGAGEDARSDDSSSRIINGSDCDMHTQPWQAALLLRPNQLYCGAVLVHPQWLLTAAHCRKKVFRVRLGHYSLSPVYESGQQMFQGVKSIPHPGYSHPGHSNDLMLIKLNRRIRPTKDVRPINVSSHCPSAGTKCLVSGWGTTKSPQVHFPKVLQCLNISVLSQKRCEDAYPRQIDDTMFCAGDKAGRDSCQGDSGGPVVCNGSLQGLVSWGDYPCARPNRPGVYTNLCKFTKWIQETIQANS
# How it was run: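 Standard KLK5 assay format. Its theoretical tight-binding limit corresponds to pIC50 8.4.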
# [2] = target: Plasma kallikrein (Homo sapiens, UniProt P03952); experiment: Inhibition of human C-terminal 6-His-tagged KLKB1 (G20-A638 residues) expressed in mouse NS0 cells using PFR-AMC as substrate incubated for 40 mins by FLINT assay
# [3] = target: T2, Kallikrein-8 (Homo sapiens, UniProt O60259); experiment: Inhibition of recombinant human C-terminal 10-His-tagged KLK8 (Gln29 to Gly260 residues) expressed in mouse NS0 cells using BOC-VPR-AMC as substrate incubated for 40 mins by FLINT assay
# T2 sequence (O60259 whole entry): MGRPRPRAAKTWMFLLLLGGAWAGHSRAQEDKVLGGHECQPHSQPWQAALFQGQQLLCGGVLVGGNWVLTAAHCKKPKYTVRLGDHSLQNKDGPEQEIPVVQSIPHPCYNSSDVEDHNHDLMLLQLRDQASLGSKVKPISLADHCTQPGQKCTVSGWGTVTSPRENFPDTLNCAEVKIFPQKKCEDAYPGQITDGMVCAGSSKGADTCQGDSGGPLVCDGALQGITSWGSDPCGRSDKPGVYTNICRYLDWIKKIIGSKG
# [4] = target: Prothrombin (Homo sapiens, UniProt P00734); experiment: Inhibition of human recombinant C-terminal 10-His-tagged thrombin (M1 to E622 residues) expressed in mouse NS0 cells using BOC-VPR-AMC as substrate incubated for 40 mins by FLINT assay
# [5] = target: T3, Neutrophil elastase (Homo sapiens, UniProt P08246); experiment: Inhibition of human neutrophil elastase using MeOSuc-AAPV-AMC as substrate incubated for 40 mins by FLINT assay
# T3 sequence (P08246 whole entry): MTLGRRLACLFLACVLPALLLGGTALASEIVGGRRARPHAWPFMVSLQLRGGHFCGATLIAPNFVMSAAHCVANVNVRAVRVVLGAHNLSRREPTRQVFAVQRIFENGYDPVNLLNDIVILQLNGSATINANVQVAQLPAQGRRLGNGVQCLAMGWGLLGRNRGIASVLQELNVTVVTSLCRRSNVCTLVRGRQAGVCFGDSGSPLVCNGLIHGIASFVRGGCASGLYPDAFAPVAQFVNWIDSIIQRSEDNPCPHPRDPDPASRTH
# [6] = target: Urokinase-type plasminogen activator (Homo sapiens, UniProt P00749); experiment: Inhibition of recombinant human C-terminal 10-His-tagged urokinase (M1 to L431 residues) expressed in mouse NS0 cells using Z-GGR-AMC as substrate incubated for 40 mins by FLINT assay
# [7] = Genotoxicity in Salmonella typhimurium TA100 in presence of rat S9 fraction by mini-Ames test; type: toxicity, subcellular; details: salmonella enterica subsp. enterica serovar typhimurium
# [8] = Genotoxicity in Salmonella typhimurium TA1535 in absence of rat S9 fraction by mini-Ames test; type: toxicity; details: salmonella enterica subsp. enterica serovar typhimurium
# [9] = Genotoxicity in Salmonella typhimurium TA98 in absence of rat S9 fraction by mini-Ames test; type: toxicity; details: salmonella enterica subsp. enterica serovar typhimurium
# Sequence of Plasma kallikrein (P03952 20-390 limits assumed): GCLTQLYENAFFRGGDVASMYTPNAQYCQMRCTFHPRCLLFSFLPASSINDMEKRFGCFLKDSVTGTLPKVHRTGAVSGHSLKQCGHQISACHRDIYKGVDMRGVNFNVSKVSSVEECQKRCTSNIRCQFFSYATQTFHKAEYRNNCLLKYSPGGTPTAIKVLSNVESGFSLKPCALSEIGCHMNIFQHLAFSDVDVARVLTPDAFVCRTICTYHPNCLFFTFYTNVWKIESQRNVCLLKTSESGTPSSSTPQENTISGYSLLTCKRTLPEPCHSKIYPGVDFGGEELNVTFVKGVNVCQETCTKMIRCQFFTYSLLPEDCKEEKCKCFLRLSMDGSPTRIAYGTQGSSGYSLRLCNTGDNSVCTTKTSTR
# Sequence of Plasma kallikrein (P03952 391-638 limits assumed): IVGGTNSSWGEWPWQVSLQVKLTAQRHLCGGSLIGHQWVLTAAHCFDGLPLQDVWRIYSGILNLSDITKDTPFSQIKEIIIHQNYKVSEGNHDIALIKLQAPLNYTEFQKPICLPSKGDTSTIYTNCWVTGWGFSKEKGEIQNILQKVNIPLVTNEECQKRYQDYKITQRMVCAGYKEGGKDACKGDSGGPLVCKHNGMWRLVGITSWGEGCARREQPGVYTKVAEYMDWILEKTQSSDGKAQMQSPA
smiles,measurement,setting,value
Cl.N=C(N)c1ccc([C@H]2Cc3ccc(C(F)(F)F)cc3B(O)O2)cc1OCc1cccnc1,IC50,[1],5.01 nM
same,IC50,[2],20 nM
same,IC50,[3],6.31 nM
same,IC50,[4],1260 nM
same,IC50,[5],> 100000 nM
same,IC50,[6],7940 nM
same,Activity,[7],Non-Toxic
same,Activity,[8],Non-Toxic
same,Activity,[9],Non-Toxic

# From ChEMBL document CHEMBL4396973, “Design and development of a series of borocycles as selective, covalent kallikrein 5 inhibitors” (Bioorg Med Chem Lett, 2019)
